Results taken from ChEMBL document CHEMBL2380292, “Discovery of SAR184841, a potent and long-lasting inhibitor of 11β-hydroxysteroid dehydrogenase type 1, active in a physiopathological animal model of T2D” (Bioorg Med Chem Lett, 2013).

Columns and labels:
[1] = Permeability across human Caco2 cells; type: ADME, cell-based; conditions: Caco-2, read-out: permeability
Method in brief: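 Permeability was measured with the compound alone and in the presence of the P-gp inhibitor elacridar, and expressed in 10^-7 cm/s.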

Mus musculus [2] = test: Ex vivo inhibition of 11beta-HSD1 in C57Bl/6J mouse subcutaneous fat at 30 mg/kg, po after 16 hrs; type: functional
Method in brief: (§1)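 Mice given a single oral dose as a suspension in Tween 80/0.6% methylcellulose (0.5/99.5, v/v) at 10 mL/kg. At 2 h or 16 h post-dose, animals were killed by cervical dislocation and 50 mg liver and 200 mg subcutaneous fat were taken for 11β-HSD1 activity. Reactions were stopped with HCl 1 N/methanol (1/1). 3H-cortisone and 3H-cortisol were quantified by HPLC with flow scintillation detection.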

Mus musculus [3] = test: Ex vivo inhibition of 11beta-HSD1 in C57Bl/6J mouse liver at 30 mg/kg, po after 16 hrs; type: functional; method in brief: as §1
Cytochrome P450 3A4 = Cytochrome P450 3A4 (Homo sapiens, UniProt P08684); test: Inhibition of CYP3A4 (unknown origin); type: ADME
Chain of Cytochrome P450 3A4 (P08684 whole entry): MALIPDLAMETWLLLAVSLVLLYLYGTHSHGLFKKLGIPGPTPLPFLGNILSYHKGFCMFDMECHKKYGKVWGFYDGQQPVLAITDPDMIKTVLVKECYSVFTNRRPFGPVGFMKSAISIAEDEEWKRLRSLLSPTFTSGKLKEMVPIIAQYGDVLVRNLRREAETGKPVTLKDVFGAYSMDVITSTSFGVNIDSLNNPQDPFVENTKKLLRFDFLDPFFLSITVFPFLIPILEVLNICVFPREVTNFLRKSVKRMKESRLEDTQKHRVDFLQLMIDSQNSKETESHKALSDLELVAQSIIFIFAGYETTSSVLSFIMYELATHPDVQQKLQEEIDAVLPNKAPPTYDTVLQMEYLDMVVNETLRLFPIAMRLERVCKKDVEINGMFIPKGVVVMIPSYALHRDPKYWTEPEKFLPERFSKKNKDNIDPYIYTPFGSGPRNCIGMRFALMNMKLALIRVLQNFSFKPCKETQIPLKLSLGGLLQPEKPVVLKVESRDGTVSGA

Liver microsomes [4] = test: Metabolic stability in rat liver microsomes; type: ADME, Microsome
Liver microsomes [5] = test: Metabolic stability in human liver microsomes; type: ADME, Microsome
Liver = test: Metabolic stability in mouse liver microsomes; type: ADME, Microsome
[6] = target: 11-beta-hydroxysteroid dehydrogenase 1 (Mus musculus, UniProt P50172); test: Inhibition of mouse recombinant 11beta-HSD1 by scintillation proximity assay
Chain of 11-beta-hydroxysteroid dehydrogenase 1 (Mus musculus, UniProt P50172) (P50172 whole entry): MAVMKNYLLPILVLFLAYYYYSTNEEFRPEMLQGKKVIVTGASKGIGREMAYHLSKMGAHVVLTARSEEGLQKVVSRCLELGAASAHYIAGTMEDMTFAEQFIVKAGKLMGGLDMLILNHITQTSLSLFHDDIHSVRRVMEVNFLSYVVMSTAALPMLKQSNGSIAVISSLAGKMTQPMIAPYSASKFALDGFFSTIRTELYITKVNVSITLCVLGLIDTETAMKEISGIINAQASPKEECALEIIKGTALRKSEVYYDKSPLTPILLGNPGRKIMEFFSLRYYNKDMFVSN

[7] = target: 11-beta-hydroxysteroid dehydrogenase 1 (Rattus norvegicus, UniProt P16232); test: Inhibition of rat 11beta-HSD1
Chain of 11-beta-hydroxysteroid dehydrogenase 1 (Rattus norvegicus, UniProt P16232) (P16232 whole entry): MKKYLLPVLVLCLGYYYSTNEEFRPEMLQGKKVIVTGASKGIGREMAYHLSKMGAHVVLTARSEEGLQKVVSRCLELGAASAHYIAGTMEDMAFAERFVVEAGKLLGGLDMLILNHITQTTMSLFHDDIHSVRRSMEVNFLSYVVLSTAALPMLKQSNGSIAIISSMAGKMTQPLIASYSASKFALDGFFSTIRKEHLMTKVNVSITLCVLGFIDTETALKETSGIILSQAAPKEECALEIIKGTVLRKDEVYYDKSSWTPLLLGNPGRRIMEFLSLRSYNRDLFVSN

Mus musculus [8] = test: Ex vivo inhibition of 11beta-HSD1 in C57Bl/6J mouse subcutaneous fat at 3 mg/kg, po after 16 hrs; type: functional; method in brief: as §1
Mus musculus [9] = test: Ex vivo inhibition of 11beta-HSD1 in C57Bl/6J mouse liver at 3 mg/kg, po after 16 hrs; type: functional; method in brief: as §1
[10] = target: T1, 11-beta-hydroxysteroid dehydrogenase type 2 (Homo sapiens, UniProt P80365); test: Inhibition of human 11beta-HSD2
T1 sequence (P80365 whole entry): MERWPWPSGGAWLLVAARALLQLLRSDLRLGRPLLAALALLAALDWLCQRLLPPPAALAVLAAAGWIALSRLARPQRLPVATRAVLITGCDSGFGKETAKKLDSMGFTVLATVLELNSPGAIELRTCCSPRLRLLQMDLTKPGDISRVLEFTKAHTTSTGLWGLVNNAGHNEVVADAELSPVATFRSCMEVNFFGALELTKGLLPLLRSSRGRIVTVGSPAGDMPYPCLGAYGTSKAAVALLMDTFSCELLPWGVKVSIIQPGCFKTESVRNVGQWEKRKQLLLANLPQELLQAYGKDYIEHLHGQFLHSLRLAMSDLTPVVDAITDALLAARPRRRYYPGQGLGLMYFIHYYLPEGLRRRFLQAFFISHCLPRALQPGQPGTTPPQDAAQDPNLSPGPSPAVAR

Mus musculus [11] = test: Ex vivo inhibition of 11beta-HSD1 in C57Bl/6J mouse subcutaneous fat at 30 mg/kg, os after 2 hrs; type: functional; conditions: sc; method in brief: as §1
Mus musculus [12] = test: Ex vivo inhibition of 11beta-HSD1 in C57Bl/6J mouse liver at 30 mg/kg, os after 2 hrs; type: functional; method in brief: as §1
Mus musculus [13] = test: Ex vivo inhibition of 11beta-HSD1 in C57Bl/6J mouse subcutaneous fat at 10 mg/kg, os after 2 hrs; type: functional; conditions: sc; method in brief: as §1
Mus musculus [14] = test: Ex vivo inhibition of 11beta-HSD1 in C57Bl/6J mouse liver at 10 mg/kg, os after 2 hrs; type: functional; method in brief: as §1

Papp [1] [×10⁻⁶ cm/s] | IC50 (Cytochrome P450 3A4) [µM] | Stability (Liver microsomes [4]) [%] | Stability (Liver microsomes [5]) [%] | Stability (Liver) [%] | IC50 [6] [µM] | IC50 [7] [µM] | IC50 [10] [µM] | SMILES | inhibition in vivo at 30 mg/kg (Mus musculus [2]) [%] | inhibition in vivo at 30 mg/kg (Mus musculus [3]) [%] | inhibition in vivo at 3 mg/kg (Mus musculus [8]) [%] | inhibition in vivo at 3 mg/kg (Mus musculus [9]) [%] | inhibition in vivo at 30 mg/kg (Mus musculus [11]) [%] | inhibition in vivo at 30 mg/kg (Mus musculus [12]) [%] | inhibition in vivo at 10 mg/kg (Mus musculus [13]) [%] | inhibition in vivo at 10 mg/kg (Mus musculus [14]) [%]
0.7 | > 10 | 24 | 9 | 18 | 0.001 | 0.028 | – | CS(=O)(=O)N1CCN(c2cnc(N3CCN(C(=O)N[C@H]4C5CC6CC4C[C@](O)(C6)C5)c4ccccc43)nc2)CC1 | 0 | 30 | – | – | – | – | – | –
7.9 | > 30 | 12 | 12 | 18 | 0.002 | 0.016 | – | CS(=O)(=O)N1CCN(c2ccc(N3CCN(C(=O)N[C@H]4C5CC6CC4C[C@](O)(C6)C5)c4ccccc43)nc2)CC1 | 20 | 47 | – | – | – | – | – | –
19.4 | > 10 | 17 | 2 | 9 | 0.001 | 0.114 | – | CS(=O)(=O)N1CCN(c2ccc(N3CCN(C(=O)N[C@H]4C5CC6CC4C[C@](O)(C6)C5)c4ccccc43)cc2)CC1 | 55 | 80 | – | – | – | – | – | –
9.8 | > 10 | 23 | 9 | 22 | 0.021 | 0.021 | – | O=C(N[C@H]1C2CC3CC1C[C@](O)(C3)C2)N1CCN(c2ccc(N3CCN(S(=O)(=O)C4CC4)CC3)cn2)c2ccccc21 | 40 | 65 | – | – | – | – | – | –
1 | > 30 | 18 | 5 | 14 | – | 0.065 | – | CC(=O)N1CCN(c2ccc(N3CCN(C(=O)N[C@H]4C5CC6CC4C[C@](O)(C6)C5)c4ccccc43)nc2)CC1 | 0 | 0 | – | – | – | – | – | –
18.2 | > 10 | 32 | 49 | 27 | 0.036 | 0.07 | – | COc1ccc(-c2cnc(N3CCN(C(=O)N[C@H]4C5CC6CC4C[C@](C(N)=O)(C6)C5)c4ccccc43)nc2)cc1 | – | – | – | – | – | – | – | –
3.4 | – | 20 | 14 | 6 | 0.008 | 0.018 | – | CC(C)(C)N1CCN(c2ccc(N3CCN(C(=O)N[C@H]4C5CC6CC4C[C@](O)(C6)C5)c4ccccc43)nc2)CC1 | 20 | 55 | – | – | – | – | – | –
0.4 | > 30 | 31 | 1 | 18 | 0.008 | 0.009 | – | NC(=O)[C@]12CC3CC(C1)[C@@H](NC(=O)N1CCN(c4ccc(N5CCN(S(=O)(=O)C6CC6)CC5)cn4)c4ccccc41)C(C3)C2 | 50 | 75 | > 50 | > 50 | – | – | – | –
– | < 0.3 | – | – | – | – | 0.6 | > 10 | COc1ccc(-c2cnc(N3CCN(C(=O)N4CCC(c5cn[nH]c5)C4)c4ccccc43)nc2)cc1 (centres undefined) | – | – | – | – | 70 | 90 | – | –
– | > 10 | 70 | 89 | 96 | 0.005 | 0.1 | – | COc1ccc(-c2cnc(N3CCN(C(=O)N[C@H]4C5CC6CC4C[C@](OC(N)=O)(C6)C5)c4ccccc43)nc2)cc1 | – | – | – | – | – | – | – | –
24.8 | > 10 | 33 | 41 | 21 | 0.015 | 0.11 | – | COc1ccc(-c2cnc(N3CCN(C(=O)N[C@H]4C5CC6CC4C[C@](O)(C6)C5)c4ccccc43)nc2)cc1 | – | – | – | – | – | – | 30 | 40
3 | > 10 | 26 | 3 | 22 | 0.005 | 0.024 | – | CS(=O)(=O)N1CCN(c2ccc(N3CCN(C(=O)N[C@H]4C5CC6CC4C[C@](C(N)=O)(C6)C5)c4ccccc43)cc2)CC1 | 30 | 55 | – | – | – | – | – | –
